Values after ≈ are worked out from the molar mass of the structure shown.
Columns and labels:
Assay type in all cases: functional
K562 = assay: Cytotoxicity against human K562 cells by MTT assay; settings: read-out: LC50 (the source's name)
Candida albicans = assay: Antifungal activity against Candida albicans at 2 ug/disk by paper disk method; settings: read-out: IZ
In short: (§1)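 Paper disk diffusion assay with 2 µg of compound loaded per disk. The read-out is the diameter of the clear zone around the disk.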

Aspergillus niger = assay: Antifungal activity against Aspergillus niger at 2 ug/disk by paper disk method; settings: read-out: IZ; in short: as §1

| SMILES | CC50 (K562) [µg/mL] | zone of inhibition at 2 µg/disc (Candida albicans) [mm] | zone of inhibition at 2 µg/disc (Aspergillus niger) [mm] |
| --- | --- | --- | --- |
| COC(CC1OC(=O)CC(O)C/C=C/C(=O)C(C)C(OC)c2coc(n2)-c2coc(n2)-c2coc(n2)/C=C/CCC1C)C(C)CCC(=O)C(C)C(C/C=C/N(C)C=O)OC (stereo not drawn) [HALICHONDRAMIDE] | 0.19 (≈ 0.227 µM) | 18 | 21 |
| COC(CC1OC(=O)CC(O)CCCC(=O)C(C)C(OC)c2coc(n2)-c2coc(n2)-c2coc(n2)/C=C/CCC1C)C(C)CCC(=O)C(C)C(C/C=C/N(C)C=O)OC (stereo not drawn) [DIHYDROHALICHONDRAMIDE] | 0.32 (≈ 0.381 µM) | 19 | 11 |
| COC(CC1OC(=O)CC(O)/C=C/CC(=O)C(C)C(OC)c2coc(n2)-c2coc(n2)-c2coc(n2)/C=C/CCC1C)C(C)CCC(=O)C(C)C(C/C=C/N(C)C=O)OC (stereo not drawn) [NEOHALICHONDRAMIDE] | 0.38 (≈ 0.454 µM) | 20 | 15 |
| COC(CC1OC(=O)CC(O)CC(O)CC(=O)C(C)C(OC)c2coc(n2)-c2coc(n2)-c2coc(n2)/C=C/CCC1C)C(C)CCC(=O)C(C)C(C/C=C/N(C)C=O)OC (stereo not drawn) [JASPISAMIDE A] | 0.31 (≈ 0.363 µM) | 18 | 10 |
| COC(=O)c1nc(-c2nc(C(OC)C(C)C(=O)/C=C/CC(O)CC(=O)OC(CC(OC)C(C)CCC(=O)C(C)C(C/C=C/N(C)C=O)OC)C(C)CC/C=C/C(N)=O)co2)co1 (stereo not drawn) [SECOHALICHONDRAMIDE] | > 500 | 15 | – |
| COC(CC1OC(=O)CC(O)C/C=C\C(=O)C(C)C(OC)c2coc(n2)-c2coc(n2)-c2coc(n2)/C=C\CCC1C)C(C)CCC(=O)C(C)C(C/C=C/N(C)C=O)OC (stereo not drawn) | 0.9 (≈ 1.08 µM) | 10 | 10 |
| COC(=O)c1coc(/C=C/CCC(C)C(CC(OC)C(C)CCC(=O)C(C)C(C/C=C/N(C)C=O)OC)OC(=O)CC(O)C/C=C/C(=O)C(C)C(OC)c2coc(C(N)=O)n2)n1 (stereo not drawn) [HALISHIGAMIDE D] | 92 (≈ 105 µM) | – | – |
